Active and inactive are the calls of the source.
Legend:
LOX IMVI = experiment: Antiproliferative activity against human LOXIMVI cells after 48 hrs by sulforhodamine B assay; format: functional
Method in brief: (§1)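 NCI 60-cell-line panel covering nine cancer types (leukemia, non-small cell lung, colon, CNS, melanoma, ovarian, renal, prostate, breast). Compounds were first tested at a single dose, then in a five-dose screen (series starting 0.01, 0.1 …) if they met NCI threshold criteria. Reported per line: GI50 (molar concentration inhibiting 50% net growth), TGI (total growth inhibition) and LC50 (50% net cell death).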

HL-60(TB) = experiment: Antiproliferative activity against human HL-60(TB) cells after 48 hrs by sulforhodamine B assay; format: functional; conditions: HL-60, 48 h
Method in brief: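 Tested by the National Cancer Institute in its full tumour cell panel covering nine cancer types, including leukemia. Compounds were first screened at a single dose. Those passing the preset inhibition threshold then went to a 5-dose screen. GI50 is the molar concentration giving 50% inhibition of net cell growth; TGI and LC50 were also derived.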

IGROV-1 = experiment: Antiproliferative activity against human IGROV1 cells after 48 hrs by sulforhodamine B assay; format: functional; conditions: IGROV-1, 48 h; method in brief: as §1
[1] = Antiproliferative activity against human […] cells after 48 hrs by sulforhodamine B assay; format: functional; method in brief: as §1
NCI-H460 = experiment: Antiproliferative activity against human NCI-H460 cells after 48 hrs by sulforhodamine B assay; format: functional; conditions: NCI-H460, 48 h; method in brief: as §1
NCI/ADR-RES = experiment: Antiproliferative activity against human NCI/ADR-RES cells after 48 hrs by sulforhodamine B assay; format: functional; method in brief: as §1
UO-31 = experiment: Antiproliferative activity against human UO31 cells after 48 hrs by sulforhodamine B assay; format: functional; conditions: UO-31, 48 h
Method in brief: (§2)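 NCI 60-cell-line panel screen: single dose 10 µM first, then 5-dose testing (0.01, 0.1, … molar series). For each line, GI50 is the molar concentration giving 50% inhibition of net cell growth, TGI gives total inhibition of net growth, and LC50 gives 50% net cell death. Method follows the NCI DTP protocol.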

CCRF-CEM = experiment: Antiproliferative activity against human CCRF-CEM cells after 48 hrs by sulforhodamine B assay; format: functional; method in brief: as §1
HOP-62 = experiment: Antiproliferative activity against human HOP62 cells after 48 hrs by sulforhodamine B assay; format: functional; conditions: HOP-62, 48 h; method in brief: as §1
DU-145 = experiment: Antiproliferative activity against human DU145 cells after 48 hrs by sulforhodamine B assay; format: functional; conditions: DU-145, 48 h; method in brief: as §1
MCF7 = experiment: Antiproliferative activity against human MCF7 cells after 48 hrs by sulforhodamine B assay; format: functional; conditions: MCF7, 48 h; method in brief: as §1
BT-549 = experiment: Antiproliferative activity against human BT549 cells after 48 hrs by sulforhodamine B assay; format: functional; conditions: BT-549, 48 h; method in brief: as §1
HCC 2998 = experiment: Antiproliferative activity against human HCC2998 cells after 48 hrs by sulforhodamine B assay; format: functional; conditions: HCC 2998, 48 h; method in brief: as §1
CAKI-1 = experiment: Antiproliferative activity against human Caki1 cells after 48 hrs by sulforhodamine B assay; format: functional; conditions: CAKI-1, 48 h; method in brief: as §1
HCT-116 = experiment: Antiproliferative activity against human HCT116 cells after 48 hrs by sulforhodamine B assay; format: functional; conditions: HCT-116, 48 h; method in brief: as §1
MDA-MB-435 = experiment: Antiproliferative activity against human MDA-MB-435 cells after 48 hrs by sulforhodamine B assay; format: functional; conditions: MDA-MB-435, 48 h; method in brief: as §1
UACC-257 = experiment: Antiproliferative activity against human UACC257 cells after 48 hrs by sulforhodamine B assay; format: functional; conditions: UACC-257, 48 h; method in brief: as §2
RXF 393 = experiment: Antiproliferative activity against human RXF393 cells after 48 hrs by sulforhodamine B assay; format: functional; conditions: RXF 393, 48 h; method in brief: as §1
SN12C = experiment: Antiproliferative activity against human SN12C cells after 48 hrs by sulforhodamine B assay; format: functional; method in brief: as §1
SF-539 = experiment: Antiproliferative activity against human SF539 cells after 48 hrs by sulforhodamine B assay; format: functional; conditions: SF-539, 48 h; method in brief: as §1
HT-29 = experiment: Antiproliferative activity against human HT-29 cells after 48 hrs by sulforhodamine B assay; format: functional; conditions: HT-29, 48 h; method in brief: as §1
OVCAR-5 = experiment: Antiproliferative activity against human OVCAR5 cells after 48 hrs by sulforhodamine B assay; format: functional; conditions: OVCAR-5, 48 h; method in brief: as §1
ACHN = experiment: Antiproliferative activity against human ACHN cells after 48 hrs by sulforhodamine B assay; format: functional; method in brief: as §1
M14 = experiment: Antiproliferative activity against human M14 cells after 48 hrs by sulforhodamine B assay; format: functional; conditions: M14, 48 h; method in brief: as §1
SNB-19 = experiment: Antiproliferative activity against human SNB19 cells after 48 hrs by sulforhodamine B assay; format: functional; conditions: SNB-19, 48 h; method in brief: as §1
K562 = experiment: Induction of apoptosis in human K562 cells assessed as increase in hypophosphorylated Rb level at 60 uM after 1.5 hrs by flow cytometric assay; format: functional, cell-based
Method in brief: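 K562 cells treated with or without 60 µM compound. 1.5 × 10⁶ cells washed in PBS, fixed and permeabilized 20 min in Cytofix/Cytoperm, then washed in Perm/Wash buffer. Stained 30 min at 4 °C with FITC anti-total pRb or PE anti-hypophosphorylated pRb mAbs, washed, and analysed by flow cytometry.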

TK-10 = experiment: Antiproliferative activity against human TK10 cells after 48 hrs by sulforhodamine B assay; format: functional; conditions: TK-10, 48 h; method in brief: as §2
SK-MEL-5 = experiment: Antiproliferative activity against human SK-MEL-5 cells after 48 hrs by sulforhodamine B assay; format: functional; conditions: SK-MEL-5, 48 h; method in brief: as §1
[2] = read-out: LC50 (the source's name)

With `Nc1nn(C(=O)Nc2ccc(Cc3ccccc3)cc2)c2ccc(Cl)cc12` the GI50 (LOX IMVI) was 0.0503 µM, the LC50 (concentration causing 50% net cell death) (LOX IMVI) was 53.2 µM and the TGI (LOX IMVI) was 18.4 µM. The GI50 (HL-60(TB)) was 2.62 µM, the TGI (HL-60(TB)) was 42.1 µM and the CC50 (HL-60(TB); [2]) was > 100 µM. The GI50 (IGROV-1) was 13.7 µM, the TGI (IGROV-1) was > 100 µM and the CC50 (IGROV-1; [2]) was > 100 µM. For the same compound, the GI50 [1] was 2.58 µM, the TGI [1] was 46.5 µM and the CC50 [1, 2] was > 100 µM. For the same compound, the GI50 (NCI-H460) was 0.0645 µM, the TGI (NCI-H460) was 14.7 µM and the CC50 (NCI-H460; [2]) was 60.6 µM. The GI50 (NCI/ADR-RES) was 11 µM, the TGI (NCI/ADR-RES) was 39.1 µM and the CC50 (NCI/ADR-RES; [2]) was > 100 µM. The GI50 (UO-31) was 3.12 µM, the TGI (UO-31) was 84.5 µM and the CC50 (UO-31; [2]) was > 100 µM. For the same compound, the GI50 (CCRF-CEM) was 1.23 µM, the LC50 (concentration causing 50% net cell death) (CCRF-CEM) was > 100 µM and the TGI (CCRF-CEM) was 34.4 µM. For the same compound, the GI50 (HOP-62) was 1.21 µM, the LC50 (concentration causing 50% net cell death) (HOP-62) was 59.7 µM and the TGI (HOP-62) was 16.4 µM. The GI50 (DU-145) was 10.4 µM, the TGI (DU-145) was 28.9 µM and the CC50 (DU-145; [2]) was 80 µM. For the same compound, the GI50 (MCF7) was 0.395 µM, the TGI (MCF7) was 18.8 µM and the CC50 (MCF7; [2]) was 84 µM. For the same compound, the GI50 (BT-549) was 5.88 µM, the TGI (BT-549) was 44 µM and the CC50 (BT-549; [2]) was > 100 µM. For the same compound, the GI50 (HCC 2998) was 0.238 µM, the TGI (HCC 2998) was 1.53 µM and the CC50 (HCC 2998; [2]) was > 100 µM. The GI50 (CAKI-1) was 0.217 µM, the TGI (CAKI-1) was > 100 µM and the CC50 (CAKI-1; [2]) was > 100 µM. It also gave a GI50 (HCT-116) of 0.467 µM, an LC50 (concentration causing 50% net cell death) (HCT-116) of 77.2 µM and a TGI (HCT-116) of 25.1 µM. The GI50 (MDA-MB-435) was 0.0813 µM, the TGI (MDA-MB-435) was > 100 µM and the CC50 (MDA-MB-435; [2]) was > 100 µM. For the same compound, the GI50 (UACC-257) was 4.92 µM, the TGI (UACC-257) was > 100 µM and the CC50 (UACC-257; [2]) was > 100 µM. The GI50 (RXF 393) was 13.5 µM, the TGI (RXF 393) was 31.5 µM and the CC50 (RXF 393; [2]) was 73.4 µM. For the same compound, the GI50 (SN12C) was 14.6 µM, the TGI (SN12C) was 42.9 µM and the CC50 (SN12C; [2]) was > 100 µM. The GI50 (SF-539) was 1.51 µM, the TGI (SF-539) was 11.5 µM and the CC50 (SF-539; [2]) was 38.8 µM. It also gave a GI50 (HT-29) of 1.15 µM, an LC50 (concentration giving 50% net cell death) (HT-29) of 79.1 µM and a TGI (HT-29) of 24 µM. For the same compound, the GI50 (OVCAR-5) was 18.8 µM, the TGI (OVCAR-5) was > 100 µM and the CC50 (OVCAR-5; [2]) was > 100 µM. The GI50 (ACHN) was 0.0468 µM, the TGI (ACHN) was 17.4 µM and the CC50 (ACHN; [2]) was > 100 µM. The GI50 (M14) was 0.0888 µM, the TGI (M14) was 14 µM and the CC50 (M14; [2]) was > 100 µM. The GI50 (SNB-19) was 14.6 µM, the TGI (SNB-19) was 43.3 µM and the CC50 (SNB-19; [2]) was > 100 µM. For the same compound, the Activity (K562) was “Active”, the GI50 (TK-10) was 15.6 µM and the TGI (TK-10) was 38.7 µM. For the same compound, the CC50 (TK-10; [2]) was 96.3 µM, the GI50 (SK-MEL-5) was 0.283 µM and the TGI (SK-MEL-5) was 21.1 µM. It also gave a CC50 (SK-MEL-5; [2]) of 80.2 µM.

— ChEMBL document CHEMBL1649392, “Synthesis of substituted 3-amino-N-phenyl-1H-indazole-1-carboxamides endowed with antiproliferative activity” (Eur J Med Chem, 2011)
